Data taken from ChEMBL document CHEMBL5058577, “EUbOPEN Chemogenomics Library 2 (Multiplex)” (2022).

System: Fibroblast
Experiment: Multiplex assay against human fibroblast
Type: toxicity, cell-based
How it was run: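 Per cents of healthy-nucleus cells form the tubulin, mitochondrial-mass and membrane-permeability phenotype values. Live cells were stained at seeding with Hoechst33342, BioTracker Green Microtubule Cytoskeleton Dye, MitoTracker Red and Annexin V Alexa Fluor 680. After compound addition they were imaged on a CQ1 microscope at 37°C and 5% CO2, and CellPathfinder machine-learning gating split them into Hoechst high-intensity objects or normal cells, normal cells into healthy, pyknosed or fragmented nuclei, and pyknosed cells into mitotic or apoptotic.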

[1] = 12 h, 1 µM, compound concentration 1 uM, replicate 1
[2] = 12 h, 1 µM, compound concentration 1 uM, replicate 2
[3] = 12 h, 10 µM, compound concentration 10 uM, replicate 1
[4] = 12 h, 10 µM, compound concentration 10 uM, replicate 2
[5] = 24 h, 1 µM, compound concentration 1 uM, replicate 1
[6] = 24 h, 1 µM, compound concentration 1 uM, replicate 2
[7] = 24 h, 10 µM, compound concentration 10 uM, replicate 1
[8] = 24 h, 10 µM, compound concentration 10 uM, replicate 2
[9] = 48 h, 1 µM, compound concentration 1 uM, replicate 1
[10] = 48 h, 1 µM, compound concentration 1 uM, replicate 2
[11] = 48 h, 10 µM, compound concentration 10 uM, replicate 1
[12] = 48 h, 10 µM, compound concentration 10 uM, replicate 2

Compound: CN(C)C(=O)Cn1cc(-c2ccc(-c3cncc4ccccc34)cc2)cn1
- Population Apoptotic (%) [1]: 47%
- Population Fragmented Nuclei (%) [1]: 10%
- Population Healthy Nuclei (%) [1]: 72%
- Population Hoechst High Intensity Objects (%) [1]: 0%
- Population Membrane Permeable-Phenotype (%) [1]: 0%
- Population Mitochondria Different-Phenotype (%) [1]: 5%
- Population Mitotic Cells (%) [1]: 52%
- Population Normal (%) [1]: 100%
- Population Pyknosed Nuclei (%) [1]: 16%
- Population Tubulin-Different-Phenotype (%) [1]: 31%
- Total Cell Count [1]: 139
- Population Apoptotic (%) [2]: 32%
- Population Fragmented Nuclei (%) [2]: 33%
- Population Healthy Nuclei (%) [2]: 46%
- Population Hoechst High Intensity Objects (%) [2]: 5%
- Population Membrane Permeable-Phenotype (%) [2]: 5%
- Population Mitochondria Different-Phenotype (%) [2]: 2%
- Population Mitotic Cells (%) [2]: 67%
- Population Normal (%) [2]: 94%
- Population Pyknosed Nuclei (%) [2]: 20%
- Population Tubulin-Different-Phenotype (%) [2]: 54%
- Total Cell Count [2]: 161
- Population Apoptotic (%) [3]: 33%
- Population Fragmented Nuclei (%) [3]: 13%
- Population Healthy Nuclei (%) [3]: 69%
- Population Hoechst High Intensity Objects (%) [3]: 4%
- Population Membrane Permeable-Phenotype (%) [3]: 1%
- Population Mitochondria Different-Phenotype (%) [3]: 12%
- Population Mitotic Cells (%) [3]: 66%
- Population Normal (%) [3]: 95%
- Population Pyknosed Nuclei (%) [3]: 16%
- Population Tubulin-Different-Phenotype (%) [3]: 52%
- Total Cell Count [3]: 113
- Population Fragmented Nuclei (%) [4]: 40%
- Population Healthy Nuclei (%) [4]: 42%
- Population Hoechst High Intensity Objects (%) [4]: 9%
- Population Membrane Permeable-Phenotype (%) [4]: 18%
- Population Mitochondria Different-Phenotype (%) [4]: 5%
- Population Normal (%) [4]: 90%
- Population Tubulin-Different-Phenotype (%) [4]: 81%
- Total Cell Count [4]: 98
- Population Apoptotic (%) [5]: 47%
- Population Fragmented Nuclei (%) [5]: 12%
- Population Healthy Nuclei (%) [5]: 73%
- Population Hoechst High Intensity Objects (%) [5]: 5%
- Population Membrane Permeable-Phenotype (%) [5]: 0%
- Population Mitochondria Different-Phenotype (%) [5]: 3%
- Population Mitotic Cells (%) [5]: 52%
- Population Normal (%) [5]: 94%
- Population Pyknosed Nuclei (%) [5]: 14%
- Population Tubulin-Different-Phenotype (%) [5]: 37%
- Total Cell Count [5]: 137
- Population Apoptotic (%) [6]: 48%
- Population Fragmented Nuclei (%) [6]: 40%
- Population Healthy Nuclei (%) [6]: 38%
- Population Membrane Permeable-Phenotype (%) [6]: 7%
- Population Mitochondria Different-Phenotype (%) [6]: 5%
- Population Mitotic Cells (%) [6]: 51%
- Population Pyknosed Nuclei (%) [6]: 20%
- Population Tubulin-Different-Phenotype (%) [6]: 61%
- Total Cell Count [6]: 156
- Population Apoptotic (%) [7]: 50%
- Population Fragmented Nuclei (%) [7]: 20%
- Population Healthy Nuclei (%) [7]: 62%
- Population Hoechst High Intensity Objects (%) [7]: 8%
- Population Membrane Permeable-Phenotype (%) [7]: 0%
- Population Mitochondria Different-Phenotype (%) [7]: 12%
- Population Mitotic Cells (%) [7]: 50%
- Population Normal (%) [7]: 91%
- Population Pyknosed Nuclei (%) [7]: 17%
- Population Tubulin-Different-Phenotype (%) [7]: 59%
- Total Cell Count [7]: 113
- Population Apoptotic (%) [8]: 41%
- Population Fragmented Nuclei (%) [8]: 41%
- Population Healthy Nuclei (%) [8]: 43%
- Population Hoechst High Intensity Objects (%) [8]: 5%
- Population Membrane Permeable-Phenotype (%) [8]: 11%
- Population Mitochondria Different-Phenotype (%) [8]: 8%
- Population Mitotic Cells (%) [8]: 58%
- Population Normal (%) [8]: 94%
- Population Pyknosed Nuclei (%) [8]: 15%
- Population Tubulin-Different-Phenotype (%) [8]: 85%
- Total Cell Count [8]: 85
- Population Apoptotic (%) [9]: 76%
- Population Fragmented Nuclei (%) [9]: 21%
- Population Healthy Nuclei (%) [9]: 65%
- Population Hoechst High Intensity Objects (%) [9]: 6%
- Population Membrane Permeable-Phenotype (%) [9]: 3%
- Population Mitochondria Different-Phenotype (%) [9]: 8%
- Population Mitotic Cells (%) [9]: 23%
- Population Normal (%) [9]: 93%
- Population Pyknosed Nuclei (%) [9]: 12%
- Population Tubulin-Different-Phenotype (%) [9]: 57%
- Total Cell Count [9]: 144
- Population Apoptotic (%) [10]: 44%
- Population Fragmented Nuclei (%) [10]: 36%
- Population Healthy Nuclei (%) [10]: 40%
- Population Hoechst High Intensity Objects (%) [10]: 7%
- Population Membrane Permeable-Phenotype (%) [10]: 5%
- Population Mitochondria Different-Phenotype (%) [10]: 7%
- Population Mitotic Cells (%) [10]: 55%
- Population Normal (%) [10]: 92%
- Population Pyknosed Nuclei (%) [10]: 22%
- Population Tubulin-Different-Phenotype (%) [10]: 77%
- Total Cell Count [10]: 141
- Population Apoptotic (%) [11]: 72%
- Population Fragmented Nuclei (%) [11]: 24%
- Population Healthy Nuclei (%) [11]: 54%
- Population Hoechst High Intensity Objects (%) [11]: 9%
- Population Membrane Permeable-Phenotype (%) [11]: 0%
- Population Mitochondria Different-Phenotype (%) [11]: 20%
- Population Mitotic Cells (%) [11]: 27%
- Population Normal (%) [11]: 90%
- Population Pyknosed Nuclei (%) [11]: 20%
- Population Tubulin-Different-Phenotype (%) [11]: 55%
- Total Cell Count [11]: 117
- Population Apoptotic (%) [12]: 12%
- Population Fragmented Nuclei (%) [12]: 47%
- Population Healthy Nuclei (%) [12]: 44%
- Population Hoechst High Intensity Objects (%) [12]: 0%
- Population Membrane Permeable-Phenotype (%) [12]: 8%
- Population Mitochondria Different-Phenotype (%) [12]: 13%
- Population Mitotic Cells (%) [12]: 87%
- Population Normal (%) [12]: 99%
- Population Pyknosed Nuclei (%) [12]: 7%
- Population Tubulin-Different-Phenotype (%) [12]: 73%
- Total Cell Count [12]: 102
